Results: ChEMBL document CHEMBL1129647, “Targeting delavirdine/atevirdine resistant HIV-1: identification of (alkylamino)piperidine-containing bis(heteroaryl)piperazines as broad spectrum HIV-1 reverse transcriptase inhibitors” (J Med Chem, 1996)

Tests used:
[1] = biological target: T1, Human immunodeficiency virus type 1 reverse transcriptase (Human immunodeficiency virus 1, UniProt Q72547, Y181C)
[2] = biological target: T2, Human immunodeficiency virus type 1 reverse transcriptase (Human immunodeficiency virus 1, UniProt Q72547)
[3] = biological target: T3, Human immunodeficiency virus type 1 reverse transcriptase (Human immunodeficiency virus 1, UniProt Q72547, P236L)
[4] = Bioavailability at an iv dose of 15.6 mg/Kg and po dose of 31.2 mg/Kg; format: ADME, organism-based; conditions: rat, in vivo, read-out: Bioavailabiility
Method in brief: (§1)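 Male Sprague-Dawley rats, fasted, dosed iv and po in a crossover design with a 1 week washout between treatments (N = 3). Compound was given as a solution in propylene glycol/water (80/20, v/v) acidified with a molar excess of methanesulfonic acid. Values are the iv clearance and the absolute oral bioavailability.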

[5] = Clearance at an iv dose of 15.6 mg/Kg and po dose of 31.2 mg/Kg; format: ADME, organism-based; conditions: rat, in vivo
Method in brief: as §1

[6] = tested on: Human immunodeficiency virus 1; assay: Concentration required to inhibit P24 production by 90% against L-697661 of HIV-1 IIIB (Y181C); format: functional
[7] = tested on: Human immunodeficiency virus 1; assay: Concentration required to inhibit P24 production by 90% against U-90,152 of HIV-1 MF (P236L); format: functional
[8] = Clearance at an iv dose of 15 mg/Kg and po dose of 30 mg/Kg; format: ADME, organism-based; conditions: in vivo
Method in brief: as §1

[9] = Bioavailability (dose 15 mg/kg i.v. and 30 mg/kg p.o.); format: ADME, organism-based; conditions: in vivo, po
Method in brief: as §1

[10] = tested on: Human immunodeficiency virus 1; assay: Concentration required to inhibit P24 production by 90% against U-90,152 of HIV-1 IIIB (L100I, M230L); format: functional
[11] = biological target: T2, Human immunodeficiency virus type 1 reverse transcriptase; assay: Compound was tested for inhibition of HIV-1 WT reverse transcriptase using dTTP as substrate
[12] = biological target: T2, Human immunodeficiency virus type 1 reverse transcriptase; assay: Compound was tested for inhibition of HIV-1 WT reverse transcriptase using poly(rA)300:oligo(dT)10 as substrate
[13] = biological target: T3, Human immunodeficiency virus type 1 reverse transcriptase; assay: Compound was tested for inhibition of HIV-1 P236L reverse transcriptase using poly(rA)300:oligo(dT)10 as substrate
[14] = biological target: T1, Human immunodeficiency virus type 1 reverse transcriptase; assay: Compound was tested for inhibition of HIV-1 Y181C cell line using poly(rA)300:oligo(dT)10 as substrate
Method in brief: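 Kinetic inhibition study on homodimeric recombinant HIV-1 RTs (WT, P236L, Y181C), varying dTTP or poly(rA):(dT)10 template:primer. Base assay: 28 °C, 10 min, pH 8.3 Tris-HCl, 10 mM MgCl2, 60 mM NaCl, 2 mM DTT, 0.05% NP-40, [3H]TTP incorporation. TCA-precipitated product collected on glass fibre filters and counted. Ki values derived.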

[15] = tested on: Human immunodeficiency virus 1; assay: In vitro inhibition of recombinant HIV-1 IIIB mutant P236L; format: functional, organism-based
[16] = biological target: T3, Human immunodeficiency virus type 1 reverse transcriptase; assay: Compound was tested for inhibition of HIV-1 P236L reverse transcriptase using dTTP as substrate
[17] = tested on: Human immunodeficiency virus 1; assay: In vitro inhibition of recombinant HIV-1 IIIB mutant WT; format: functional, organism-based
[18] = tested on: Human immunodeficiency virus 1; assay: In vitro inhibition of recombinant HIV-1 IIIB mutant Y181C; format: functional, organism-based
[19] = biological target: T1, Human immunodeficiency virus type 1 reverse transcriptase; assay: Compound was tested for inhibition of HIV-1 Y181C reverse transcriptase using dTTP as substrate
[20] = Bioavailability at an iv dose of 15 mg/Kg and po dose of 29.1 mg/Kg; format: ADME, organism-based; conditions: in vivo, read-out: Bioavailabiility
Method in brief: as §1

[21] = tested on: Human immunodeficiency virus 1; assay: Concentration required to inhibit P24 production by 90% against L-697,661 of HIV-1IIIB(Y181c); format: functional
[22] = tested on: Human immunodeficiency virus 1; assay: Concentration required to inhibit P24 production by 90% against U-90,152 of HIV-1 MF(P236L); format: functional

Compound | IC50 [1] [nM] | IC50 [2] [nM] | IC50 [3] [nM] | IC90 [6] [nM] | IC90 [7] [nM] | IC90 [10] [nM] | further results
CC(C)Nc1ccc(Cl)nc1N(C)C1CCN(C(=O)c2cc3cc(NS(C)(=O)=O)ccc3[nH]2)CC1 | 2130 | 360 | 1700 |  |  |  | 
CC(C)Nc1ccnnc1N(C)C1CCN(C(=O)c2cc3cc(NS(C)(=O)=O)ccc3[nH]2)CC1 | 1310 | 740 | 4560 |  |  |  | bioavailability [4]: 0%; clearance [5]: 40 mL/min/kg
CN(c1ncccc1NC1CC1)C1CCN(C(=O)c2cc3cc(NS(C)(=O)=O)ccc3[nH]2)CC1 | 280 | 90 | 210 | 4400 | > 10000 |  | 
CCNc1cccnc1N(CC)C1CCN(C(=O)c2cc3cc(NS(=O)(=O)C(C)C)ccc3[nH]2)CC1 | 660 | 450 | 330 |  |  |  | 
CCN(c1nc(F)ccc1NC(C)(C)C)C1CCN(C(=O)c2cc3cc(NS(C)(=O)=O)ccc3[nH]2)CC1 | 1060 | 730 | 1050 | < 30 | 220 | 120 | clearance ([8]; rat): 27 mL/min/kg; bioavailability ([9]; rat): 17.1%
CCC(C)(C)Nc1cccnc1N(C)C1CCN(C(=O)c2cc3cc(NS(C)(=O)=O)ccc3[nH]2)CC1 | 530 | 350 | 3330 |  |  |  | 
CCNc1cccnc1N(CC)C1CCN(C(=O)c2cc3cc(NS(=O)(=O)N4CCN(C)CC4)ccc3[nH]2)CC1 | 1110 | 240 | 440 |  |  |  | 
CN(c1ncccc1NC1(C)CC1)C1CCN(C(=O)c2cc3cc(NS(C)(=O)=O)ccc3[nH]2)CC1 | 370 | 160 | 1450 | 2300 | > 300 |  | 
CCCN(c1ncccc1NC(C)(C)C)C1CCN(C(=O)c2cc3cc(NS(C)(=O)=O)ccc3[nH]2)CC1 | 2480 | 480 | 1450 | 30 | 320 | 110 | 
CCN(c1ncccc1NC(C)(C)C)C1CCN(C(=O)c2cc3cc(NC(=O)N4CCN(C)CC4)ccc3[nH]2)CC1 | 610 | 220 | 370 | 50 | 160 | 160 | clearance ([8]; rat): 61 mL/min/kg; bioavailability ([9]; rat): 35.1%
CCCN(c1ncccc1NCC)C1CCN(C(=O)c2cc3cc(NS(C)(=O)=O)ccc3[nH]2)CC1 | 950 | 150 | 520 |  |  |  | 
CCN(c1ncccc1NC(C)(C)C)C1CCN(C(=O)c2cc3cc(NS(=O)(=O)N4CCN(C)CC4)ccc3[nH]2)CC1 | 1830 | 790 | 1250 | < 30 | 340 | 140 | clearance ([8]; rat): 73.7 mL/min/kg; bioavailability ([9]; rat): 32%
CCCNc1cccnc1N(CC)C1CCN(C(=O)c2cc3cc(NS(C)(=O)=O)ccc3[nH]2)CC1 | 450 | 130 | 280 | 140 | 400 |  | 
CCNc1cccnc1N(CC)C1CCN(C(=O)c2cc3cc(NS(C)(=O)=O)ccc3[nH]2)CC1 | 880 | 460 | 540 | 180 | 310 | 80 | clearance ([8]; rat): 66.6 mL/min/kg; bioavailability ([9]; rat): 2.8%
CCN(c1nc(F)ccc1NC(C)C)C1CCN(C(=O)c2cc3cc(NS(C)(=O)=O)ccc3[nH]2)CC1 | 880 | 460 | 540 | 140 | 300 | 110 | 
CCNc1cccnc1N(CC)C1CCN(C(=O)c2cc3cc(NC(=O)N4CCN(C)CC4)ccc3[nH]2)CC1 | 1230 | 140 | 240 |  |  |  | 
CN(c1nc(F)ccc1NC(C)(C)C)C1CCN(C(=O)c2cc3cc(NS(C)(=O)=O)ccc3[nH]2)CC1 | 720 | 530 | 1900 | 440 | 2600 | 1600 | 

Compound | IC50 [1] [nM] | IC50 [2] [nM] | IC50 [3] [nM] | IC90 [6] [nM] | IC90 [7] [nM] | IC90 [10] [nM] | further results
CCN(c1ncccc1NC(C)C)C1CCN(C(=O)c2cc3cc(NS(C)(=O)=O)ccc3[nH]2)CC1 | 400 | 250 | 200 |  |  |  | 
CCN(c1nc(F)ccc1NC(C)(C)C)C1CCN(C(=O)c2cc3cc(NS(=O)(=O)N4CCN(C)CC4)ccc3[nH]2)CC1 | 2070 | 830 | 1090 | 150 | 290 | 290 | clearance ([8]; rat): 61 mL/min/kg; bioavailability ([9]; rat): 54%
CC(C)Nc1cccnc1N(C)C1CCN(C(=O)c2cc3ccc(CO)cc3[nH]2)CC1 | 490 | 170 | 370 |  |  |  | 
CCN(c1ncccc1NC(C)C)C1CCN(C(=O)c2cc3cc(NC(=O)N4CCN(C)CC4)ccc3[nH]2)CC1 | 410 | 140 | 180 | 50 | 240 | 110 | clearance ([8]; rat): 50 mL/min/kg; bioavailability ([9]; rat): 21.3%
CCN(c1nc(F)ccc1NC(C)(C)C)C1CCN(C(=O)c2cc3cc(NC(=O)N4CCN(C)CC4)ccc3[nH]2)CC1 |  |  |  | 130 | 160 | 140 | Ki [11]: 1260 nM; clearance [8]: 16 mL/min/kg; bioavailability ([9]; eutheria): 42%; Ki [12]: 1640 nM; Ki [13]: 1740 nM; Ki [14]: 3030 nM; IC50 [15]: 430 nM; Ki [16]: 2020 nM; IC50 [17]: 210 nM; IC50 [18]: 790 nM; Ki [19]: 2550 nM
CCN(c1ncccc1NC(C)C)C1CCN(C(=O)c2cc3cc(NS(=O)(=O)N4CCN(C)CC4)ccc3[nH]2)CC1 | 770 | 380 | 570 | 170 | 300 |  | clearance ([8]; rat): 89 mL/min/kg; bioavailability ([9]; rat): 8%
CN(c1ncccc1NC(C)(C)C)C1CCN(C(=O)c2cc3cc(NS(C)(=O)=O)ccc3[nH]2)CC1 |  |  |  | 220 | 5400 | 830 | bioavailability [20]: 44%
CCCN(c1ncccc1NC(C)C)C1CCN(C(=O)c2cc3cc(NC(=O)N4CCN(C)CC4)ccc3[nH]2)CC1 | 860 | 190 | 400 |  |  |  | 
CC(C)Nc1cccnc1N(C)C1CCN(C(=O)c2cc3ccc(OCCOCCOCCO)cc3[nH]2)CC1 | 770 | 300 | 410 |  |  |  | 
CN(c1ncccc1NCC1CC1)C1CCN(C(=O)c2cc3cc(NS(C)(=O)=O)ccc3[nH]2)CC1 | 2910 | 520 | 14600 |  |  |  | 
CCN(c1nc(Cl)ccc1NC(C)(C)C)C1CCN(C(=O)c2cc3cc(NS(C)(=O)=O)ccc3[nH]2)CC1 | 3000 | 1020 | 1520 |  |  |  | IC90 [21]: > 300 nM; IC90 [22]: 240 nM
CCNc1cccnc1N(CC)C1CCN(C(=O)c2cc3cc(NS(=O)(=O)CC)ccc3[nH]2)CC1 | 480 | 400 | 260 |  |  |  | 
CCNc1cccnc1N(C(C)C)C1CCN(C(=O)c2cc3cc(NS(C)(=O)=O)ccc3[nH]2)CC1 | 3600 | 380 | 2600 |  |  |  | 
CCCN(c1ncccc1NC(C)C)C1CCN(C(=O)c2cc3cc(NS(C)(=O)=O)ccc3[nH]2)CC1 | 610 | 240 | 240 | 60 | 220 |  | 
CC(C)Nc1cccnc1N(C1CC1)C1CCN(C(=O)c2cc3ccccc3[nH]2)CC1 | 2310 | 700 | 590 |  |  |  | 
CCc1cc(NCc2nc3c(Cl)ccc(Cl)c3o2)c(O)nc1C [L-697661] | > 60000 | 800 | 110 | > 10000 | 430 | 4000 | 
